ChEMBL document CHEMBL1134337, “Behavioral approach to nondyskinetic dopamine antagonists: identification of seroquel” (J Med Chem, 2001)

Experiments:
[1] = Number of animals showing dyskinesias was determined in haloperidol sensitized 2 cebus monkeys after (po) administration of 10 mg/kg; assay type: functional
Method in brief: (§1)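 Adult female and male Cebus monkeys sensitized with oral haloperidol 1 mg/kg once per week until dyskinetic reactions occurred. Test drug given orally (2 mL/kg) in 0.5% w/w hydroxypropylmethylcellulose with 0.1% w/w Tween 80 in distilled water, at least 2 weeks between treatments. Two observers watched continuously for 6-7 h, recording reaction type and severity every 30 min. Score is monkeys with dyskinesias/monkeys tested.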

[2] = Number of animals showing dyskinesias was determined in haloperidol sensitized 2 cebus monkeys after (po) administration of 20 mg/kg; assay type: functional; method in brief: as §1
D(2) dopamine receptor = D(2) dopamine receptor (Rattus norvegicus, UniProt P61169); test: Inhibition of spiropiperidone binding at dopamine receptor D2 of rat.
Chain of D(2) dopamine receptor (P61169 whole entry): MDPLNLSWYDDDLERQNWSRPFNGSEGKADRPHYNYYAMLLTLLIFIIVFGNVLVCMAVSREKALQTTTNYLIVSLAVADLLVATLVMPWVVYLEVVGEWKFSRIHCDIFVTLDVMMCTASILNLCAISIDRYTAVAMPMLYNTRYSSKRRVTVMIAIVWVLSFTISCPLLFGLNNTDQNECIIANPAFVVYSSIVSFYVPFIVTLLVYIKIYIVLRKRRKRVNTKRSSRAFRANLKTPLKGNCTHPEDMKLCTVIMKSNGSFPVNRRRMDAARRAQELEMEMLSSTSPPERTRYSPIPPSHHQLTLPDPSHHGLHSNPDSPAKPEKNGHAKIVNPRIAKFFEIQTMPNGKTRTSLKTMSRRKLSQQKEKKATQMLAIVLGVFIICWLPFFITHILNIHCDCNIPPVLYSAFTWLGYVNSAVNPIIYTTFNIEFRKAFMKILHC

Mus musculus [3] = test: Antagonism of apomorphine induced climbing was determined in female swiss -Webster mice after (ip) administration of 10 mg/kg; assay type: functional
Method in brief: (§2)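 Female Swiss-Webster mice (about 20 g) were fasted about 24 h, then given test compound or vehicle ip or po (N = 20 per group). Vehicle was 0.5% w/w hydroxypropylmethylcellulose with 0.1% w/w Tween 80 in water. After 30 min, mice received apomorphine HCl 1.25 mg/kg sc. At 13 min, each mouse was watched for 1 min; score was mean of highest and lowest rung of 27. Groups were compared with vehicle by Student's t-test.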

Mus musculus [4] = test: Antagonism of apomorphine induced climbing was determined in female swiss -Webster mice after (ip) administration of 2.5 mg/kg; assay type: functional; method in brief: as §2
Mus musculus [5] = test: Antagonism of apomorphine induced climbing was determined in female swiss -Webster mice after (ip) administration of 20 mg/kg; assay type: functional; method in brief: as §2
Mus musculus [6] = test: Antagonism of apomorphine induced climbing was determined in female swiss -Webster mice after (ip) administration of 40 mg/kg; assay type: functional; method in brief: as §2
Mus musculus [7] = test: Antagonism of apomorphine induced climbing was determined in female swiss -Webster mice after (ip) administration of 5 mg/kg; assay type: functional; method in brief: as §2
Mus musculus [8] = test: Antagonism of apomorphine induced swimming was determined in female swiss -Webster mice after (ip) administration of 10 mg/kg; assay type: functional
Mus musculus [9] = test: Antagonism of apomorphine induced swimming was determined in female swiss -Webster mice after (ip) administration of 2.5 mg/kg; assay type: functional
Mus musculus [10] = test: Antagonism of apomorphine induced swimming was determined in female swiss -Webster mice after (ip) administration of 20 mg/kg; assay type: functional
Mus musculus [11] = test: Antagonism of apomorphine induced swimming was determined in female swiss -Webster mice after (ip) administration of 40 mg/kg; assay type: functional
Mus musculus [12] = test: Antagonism of apomorphine induced swimming was determined in female swiss -Webster mice after (ip) administration of 5 mg/kg; assay type: functional
[13] = Number of animals showing dyskinesias was determined in haloperidol sensitized 11 cebus monkeys after (po) administration of 40 mg/kg; assay type: functional
Method in brief: (§3)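 Adult male and female Cebus monkeys sensitized with haloperidol 1 mg/kg po weekly until dyskinetic reactions appeared. Drug given orally (2 mL/kg) in 0.5% w/w hydroxypropylmethylcellulose with 0.1% w/w Tween 80, at least 2 weeks between treatments. Two observers watched continuously for 6–7 h, logging reaction type and severity every 30 min. Score is the number of monkeys with dyskinesias over the number tested.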

[14] = Number of animals showing dyskinesias was determined in haloperidol sensitized 13 cebus monkeys after (po) administration of 10 mg/kg; assay type: functional; method in brief: as §3
[15] = Number of animals showing dyskinesias was determined in haloperidol sensitized 13 cebus monkeys after (po) administration of 20 mg/kg; assay type: functional; method in brief: as §3
Mus musculus [16] = test: Antagonism of apomorphine induced climbing was determined in female swiss -Webster mice after (ip) administration of 80 mg/kg; assay type: functional; method in brief: as §2
Mus musculus [17] = test: Antagonism of apomorphine induced swimming was determined in female swiss -Wbster mice after (po) administration of 20 mg/kg; assay type: functional
Mus musculus [18] = test: Antagonism of apomorphine induced swimming was determined in female swiss -Wbster mice after (po) administration of 40 mg/kg; assay type: functional
Mus musculus [19] = test: Antagonism of apomorphine induced swimming was determined in female swiss -Wbster mice after (po) administration of 80 mg/kg; assay type: functional
Mus musculus [20] = test: Antagonism of apomorphine induced swimming was determined in female swiss -Webster mice after (po) administration of 10 mg/kg; assay type: functional
Method in brief: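 Female Swiss-Webster mice (~20 g), food-deprived ~24 h, N = 20 per group; oral dosing in 0.5% w/w hydroxypropylmethylcellulose with 0.1% w/w Tween 80 in water. Apomorphine given; mice placed in a circular tank (5.5 cm water, room temperature) with marks 180° apart. Each 180° swim counted, observed via overhead mirrors; group score derived from swim counts.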

[21] = Number of animals showing dyskinesias was determined in haloperidol sensitized 6 cebus monkeys after (po) administration of 10 mg/kg; assay type: functional; conditions: dose 20 mg/kg; in the assay text read “20 mg/kg” for “10 mg/kg”; method in brief: as §1
Mus musculus [22] = test: Antagonism of apomorphine induced climbing was determined in female swiss -Wbster mice after (ip) administration of 10 mg/kg; assay type: functional; method in brief: as §2
Mus musculus [23] = test: Antagonism of apomorphine induced climbing was determined in female swiss -Wbster mice after (ip) administration of 20 mg/kg; assay type: functional; method in brief: as §2
Mus musculus [24] = test: Antagonism of apomorphine induced climbing was determined in female swiss -Wbster mice after (ip) administration of 40 mg/kg; assay type: functional; method in brief: as §2
Mus musculus [25] = test: Antagonism of apomorphine induced swimming was determined in female swiss -Wbster mice after (ip) administration of 10 mg/kg; assay type: functional
Mus musculus [26] = test: Antagonism of apomorphine induced swimming was determined in female swiss -Wbster mice after (ip) administration of 20 mg/kg; assay type: functional
Mus musculus [27] = test: Antagonism of apomorphine induced swimming was determined in female swiss -Wbster mice after (ip) administration of 40 mg/kg; assay type: functional
[28] = Number of animals showing dyskinesias was determined in haloperidol sensitized 5 cebus monkeys after (po) administration of 20 mg/kg; 5/5; assay type: functional; method in brief: as §1
[29] = Number of animals showing dyskinesias was determined in haloperidol sensitized 5 cebus monkeys after (po) administration of 5 mg/kg; assay type: functional; method in brief: as §1
[30] = target: D(2) dopamine receptor (Rattus norvegicus) (UniProt P61169); test: Binding affinity at dopamine receptor D2 from rat by spiropiperidone displacement.
Chain of D(2) dopamine receptor (Rattus norvegicus) (P61169 whole entry): as above
Method in brief: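 D2 receptor binding was read as % displacement of spiropiperidone, with test compound at 1000 nM unless stated otherwise. IC50 values used at least five concentrations per compound in triplicate. Each value is the mean of two replicate experiments differing by 5% or less.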

[31] = Number of animals showing dyskinesias was determined in haloperidol sensitized 3 cebus monkeys after (po) administration of 20 mg/kg; assay type: functional; method in brief: as §1
[32] = Number of animals showing dyskinesias was determined in haloperidol sensitized 12 cebus monkeys after (po) administration of 20 mg/kg; assay type: functional
Method in brief: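 Adult male and female Cebus monkeys were sensitized with haloperidol 1 mg/kg po weekly until dyskinesias appeared. Test drug was given po (2 mL/kg) in HPMC/Tween 80 vehicle, with at least 2 weeks between treatments. Two observers watched continuously for 6-7 h, recording reaction type and severity every 30 min. Result is number of monkeys showing dyskinesias over number tested.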

[33] = Number of animals showing dyskinesias was determined in haloperidol sensitized 2 cebus monkeys after (po) administration of 40 mg/kg; assay type: functional; method in brief: as §1
[34] = Number of animals showing dyskinesias was determined in haloperidol sensitized 5 cebus monkeys after (po) administration of 10 mg/kg; assay type: functional; method in brief: as §1
Mus musculus [35] = test: Antagonism of apomorphine induced climbing was determined in female swiss -Wbster mice after (ip) administration of 80 mg/kg; assay type: functional; method in brief: as §2
Mus musculus [36] = test: Antagonism of apomorphine induced climbing was determined in female swiss -Wbster mice after (po) administration of 80 mg/kg; assay type: functional; method in brief: as §2
Mus musculus [37] = test: Antagonism of apomorphine induced swimming was determined in female swiss -Wbster mice after (ip) administration of 80 mg/kg; assay type: functional

Row | Compound | IC50 (D(2) dopamine receptor) [µM] | Activity (Mus musculus [3]) | Activity (Mus musculus [5]) | Activity (Mus musculus [6]) | Activity (Mus musculus [7]) | Activity (Mus musculus [8]) | Activity (Mus musculus [10]) | Activity (Mus musculus [11]) | Activity (Mus musculus [12]) | Activity (Mus musculus [17]) | Activity (Mus musculus [18]) | Activity (Mus musculus [19]) | Activity (Mus musculus [22]) | Activity (Mus musculus [23]) | Activity (Mus musculus [24]) | Activity (Mus musculus [25]) | Activity (Mus musculus [26]) | Activity (Mus musculus [27]) | further results
1 | COCC(CN1CCN(C2=Nc3ccccc3Sc3ccccc32)CC1)OC (stereo not drawn) | 0.795 | 1 | 2 | 0 | 5 | 17 | 28 | 33 | 9 |  |  |  |  |  |  |  |  |  | No of monkeys [1]: 1; No of monkeys [2]: 1; Activity (Mus musculus [4]): 18; Activity (Mus musculus [9]): 5
2 | CN1CCN(C2=Nc3cc(Cl)ccc3Nc3ccccc32)CC1 [CLOZAPINE] |  | 23 | 19 | >5 |  |  |  |  |  | 3 | >13 | >15 |  |  |  |  |  |  | No of monkeys [13]: 0; No of monkeys [14]: 0; No of monkeys [15]: 0; Activity (Mus musculus [16]): >0; Activity (Mus musculus [20]): 4
3 | OCCOCCN1CCN(C2=Nc3cc(Cl)ccc3Oc3ccccc32)CC1 |  |  |  |  |  |  |  |  |  | 2 | 4 |  |  | 17 | 0 |  |  |  | % displacement of spiropiperidone [30]: 54%; No of monkeys [31]: 2
4 | OCCOCCN1CCN(C2=Nc3ccc(F)cc3Sc3ccccc32)CC1 | 0.56 |  |  |  |  |  |  |  |  |  |  | 2 | 14 | 9 | 8 | 1 | 1 | 8 | No of monkeys [32]: 3; No of monkeys [33]: 0; No of monkeys [34]: 1; Activity (Mus musculus [35]): 2; Activity (Mus musculus [36]): 23; Activity (Mus musculus [37]): 18

The next lines start with results.

Row | IC50 (D(2) dopamine receptor) [µM] | Compound | Activity (Mus musculus [3]) | Activity (Mus musculus [5]) | Activity (Mus musculus [6]) | Activity (Mus musculus [7]) | Activity (Mus musculus [8]) | Activity (Mus musculus [10]) | Activity (Mus musculus [11]) | Activity (Mus musculus [12]) | Activity (Mus musculus [17]) | Activity (Mus musculus [18]) | Activity (Mus musculus [19]) | Activity (Mus musculus [22]) | Activity (Mus musculus [23]) | Activity (Mus musculus [24]) | Activity (Mus musculus [25]) | Activity (Mus musculus [26]) | Activity (Mus musculus [27]) | further results
5 | 0.166 | OCCOCCN1CCN(C2=Nc3ccc(O)cc3Sc3ccccc32)CC1 |  |  |  |  |  |  |  |  |  |  |  | 27 | 5 | 0 | 5 | 17 | 31 | No of monkeys [21]: 5
6 | 0.293 | COCC(CCN1CCN(C2=Nc3ccccc3Sc3ccccc32)CC1)OC (stereo not drawn) | 5 | 0 | 0 | 21 | 8 | 20 | 32 | 2 |  |  |  |  |  |  |  |  |  | No of monkeys [28]: 5; No of monkeys [29]: 0
